From ChEMBL document CHEMBL3992503, “Developing piperlongumine-directed glutathione S-transferase inhibitors by an electrophilicity-based strategy” (Eur J Med Chem, 2017)
The source made the active and inactive calls. The calls are words filed in the database; no cut-off is given here.

Experiments:
[1] = organism: Equus caballus; test: Inhibition of equine liver GST assessed as decrease in conjugation of CDNB to GSH at 100 uM preincubated with GSH for 30 mins followed by CDNB addition measured for 3 mins relative to control
Method in brief: (§1)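 CDNB–GSH conjugation by equine liver GST in 100 mM potassium phosphate pH 6.5 with 1 mM GSH. Enzyme and inhibitor preincubated 30 min at 37 °C. Reaction started with 1 mM CDNB (final) and followed at 340 nm for 3 min at 25 °C. Single-point inhibition at 100 (unit unclear); IC50 from sigmoidal fit of inhibition versus concentration.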

[2] = Inhibition of equine liver GST assessed as decrease in conjugation of CDNB to GSH preincubated with GSH for 30 mins followed by CDNB addition measured for 3 mins; design: species or system Equus caballus; method in brief: as §1
[3] = Electrophilicity of the compound assessed as second-oder rate constant for reaction with cysteamine under pseudo-first-oder condition at 40 uM by spectrophotometric method
Method in brief: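 Compound fixed at 40 (unit unclear) with cysteamine 0.67–9 mM in 100 mM Tris-HCl pH 7.4 containing 2 mM EDTA–ethanol (v/v 2/1), 25 °C, pseudo-first-order conditions. Decay of compound followed spectrophotometrically at its absorbance maximum; second-order constant k2 derived from these runs.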

[4] = tested on: A549; test: Inhibition of GST in human A549 cells at 25 uM after 1.5 hrs by DNs-CV probe based fluorescence microscopic method
[5] = target: T1, Glutathione S-transferase Mu 1 (Homo sapiens) (UniProt P09488); test: Inhibition of GSTM1 in human A549 cells assessed as potentiation of cisplatin-induced cytotoxicity by measuring combination index at 5 uM preincubated for 2 hrs followed by cisplatin addition measured after 48 hrs by MTT assay; format: cell-based
T1 sequence (whole entry): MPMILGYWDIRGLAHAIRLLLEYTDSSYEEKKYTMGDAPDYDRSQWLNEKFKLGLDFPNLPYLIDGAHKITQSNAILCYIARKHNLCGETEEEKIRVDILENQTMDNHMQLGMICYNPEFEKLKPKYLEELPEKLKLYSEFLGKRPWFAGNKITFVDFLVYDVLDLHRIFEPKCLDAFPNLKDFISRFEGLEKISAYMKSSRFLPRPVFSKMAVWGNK

[6] = target: T1, Glutathione S-transferase Mu 1 (Homo sapiens); test: Inhibition of GSTM1 in human A549 cells assessed as potentiation of cisplatin-induced cytotoxicity at 5 uM preincubated for 2 hrs followed by cisplatin addition measured after 48 hrs in presence of DTT by MTT assay; format: cell-based
Method in brief: (§2)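 A549 cells seeded at 3 × 10⁴ cells/mL and cultured 24 h. For line 6, DTT pretreatment (250, unit unclear) for 1 h. Compound added for 2 h, then cisplatin at 2.5, 5, 10 and 20 (unit unclear) for 48 h. MTT for 4 h at 37 °C in the dark, DMSO solubilisation, OD read at 570 nm.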

[7] = target: T1, Glutathione S-transferase Mu 1 (Homo sapiens); test: Inhibition of GSTM1 in human A549 cells assessed as potentiation of cisplatin-induced cytotoxicity at 5 uM preincubated for 2 hrs followed by cisplatin addition measured after 48 hrs by MTT assay; format: cell-based; method in brief: as §2
[8] = Noncompetitive inhibition of equine liver GST using fixed GSH substrate concentration and varying levels of CDNB preincubated with GSH for 30 mins followed by CDNB addition measured for 3 mins by Lineweaver-Burk plot analysis; design: species or system Equus caballus
Method in brief: (§3)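 Equine liver GST in 100 mM potassium phosphate pH 6.5 with inhibitor at 0, 12.5, 25 or 50 (unit unclear). Varied substrate at 0.1–1 mM, other substrate fixed at 1 mM: GSH varied for line 1, CDNB for line 10. Preincubated 30 min at 37 °C, started with CDNB, A340 read for 3 min at 25 °C. Mean of triplicates on Lineweaver-Burk plots; Ki from intercept (CDNB) or slope (GSH) replots.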

[9] = tested on: A549; test: Inhibition of GST in human A549 cells at 25 uM after 1.5 hrs in presence of DTT by DNs-CV probe based fluorescence microscopic method
[10] = Competitive inhibition of equine liver GST using varying levels of substrate GSH and fixed CDNB concentration preincubated with GSH for 30 mins followed by CDNB addition measured for 3 mins by Lineweaver-Burk plot analysis; design: species or system Equus caballus; method in brief: as §3

inhibition [1] [%]	IC50 [2] [µM]	Ki [8] [µM]	Ki [10] [µM]	Compound	K [3] [M⁻¹ s⁻¹]	inhibition [4]	CI [5]	inhibition [6]	inhibition [7]	inhibition [9]
40.3	> 100			O=C(/C=C/c1ccccc1C(F)(F)F)N1CCC=C(Cl)C1=O	0.67					
8.2	> 100			C/C=C/C(=O)N1CCC=CC1=O	1.21					
74.7	5.6	24.7	7.8	O=C(/C=C/c1ccc(C(F)(F)F)cc1)N1CCC=C(Cl)C1=O	2.64	Active	< 1	inactive	Active	inactive
30.8	> 100			COc1cc(/C=C/C(=O)N2CCC=C(Cl)C2=O)cc(OC)c1OC	0.99					
0	> 100			COc1cc(CCC(=O)N2CCCCC2=O)cc(OC)c1OC [TETRAHYDROPIPLARTINE]						

More lines, now with the values behind:

Compound	inhibition [1] [%]	IC50 [2] [µM]	Ki [8] [µM]	Ki [10] [µM]	K [3] [M⁻¹ s⁻¹]	inhibition [4]	CI [5]	inhibition [6]	inhibition [7]	inhibition [9]
COc1cc(/C=C/C(=O)C2CCC=CC2=O)cc(OC)c1OC (stereo not drawn)	50.5	> 100			1.15					
O=C1C=CCCN1C(=O)/C=C/c1cccc(C(F)(F)F)c1	53	50.1			1.13					
O=C1C=CCCN1C(=O)/C=C/c1ccccc1C(F)(F)F	31.5	> 100			0.39					
O=C1C=CCCN1C(=O)/C=C/c1ccc(C(F)(F)F)cc1	55.5	41.6			1.35					
COc1cc(/C=C/C(=O)N2CCC=CC2=O)cc(OC)c1OC [PIPLARTINE]	30.7	> 100			0.46	inactive				
O=C(/C=C/c1cccc(C(F)(F)F)c1)N1CCC=C(Cl)C1=O	71	10.5			2.53					
COc1cc(/C=C/C(=O)N2CCCCC2=O)cc(OC)c1OC	15.4	> 100			0.35					
